A value given as a limit tells only on which side of the number the result lay.

The subject of series [1] is Haemonchus contortus. Kind of series: Anthelmintic activity against Haemonchus contortus Rudolphi L3 larvae infected sheep assessed as reduction of faecal egg counts at 0.25 mg/kg, po. It is filed as functional, Feces. Also on record: scale not given: the % may be the effect or the level left. A digest of the protocol:
(§1)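 Sheep experimentally infected with Haemonchus contortus Rudolphi L3 larvae; dosed after the parasite's prepatency period ended. Compound given orally in gelatine capsules. Faecal egg counts by McMaster method (Wetzel modification) on freshly obtained faeces, counted at regular intervals before and after treatment; activity expressed as reduction in egg counts.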

Series [2] can be described thus: Partition coefficient, log P at pH 2.3. It is filed as physicochemical. To be noted: octanol/water.
Series [3] concerns Haemonchus contortus. Kind of series: Anthelmintic activity against Haemonchus contortus Rudolphi L3 larvae infected sheep assessed as reduction of faecal egg counts at 5 mg/kg, po. Also on record: scale not given: the % may be the effect or the level left. It is filed as functional, Feces. A digest of the protocol:
as §1

The subject of series [4] is Haemonchus contortus. Kind of series: Anthelmintic activity against Haemonchus contortus Rudolphi L3 larvae infected sheep assessed as reduction of faecal egg counts at 0.50 mg/kg, po. It is filed as functional, Feces. To be noted: dose 0.5 mg/kg. Also on record: scale not given: the % may be the effect or the level left. A digest of the protocol: as §1

As to `CC(C)C[C@H]1C(=O)O[C@H](CC2CCCCC2)C(=O)N(C)[C@@H](CC(C)C)C(=O)O[C@H](C)C(=O)N(C)[C@@H](CC(C)C)C(=O)O[C@H](C)C(=O)N1C`, in the series with Haemonchus contortus [1], the Activity was found to be 75%. In series [2], this compound registered a logP of 5.57.

`CC[C@@H](C)[C@H]1C(=O)O[C@H](C(C)C)C(=O)N(C)[C@@H](Cc2ccccc2)C(=O)O[C@H](C(C)C)C(=O)N(C)[C@@H]([C@H](C)CC)C(=O)O[C@H](C(C)C)C(=O)N1C` displayed a log partition coefficient (logP) in series [2] of 5.46. In addition, in the series on Haemonchus contortus [3], the Activity entry is “>=95%”.

Consider `CC[C@@H](C)[C@H]1C(=O)O[C@H](C)C(=O)N(C)[C@@H](CC2CCCCC2)C(=O)O[C@H](C)C(=O)N(C)[C@@H]([C@H](C)CC)C(=O)O[C@H](C)C(=O)N1C`, for which the Activity result in the series on Haemonchus contortus [1] is on record as “>=95%”. For the same compound, the log partition coefficient (logP) in series [2] turned out to be 4.91.

With `CC[C@@H](C)[C@H]1C(=O)O[C@H](C(C)C)C(=O)N(C)[C@@H](CC2CCCCC2)C(=O)O[C@H](C(C)C)C(=O)N(C)[C@@H]([C@H](C)CC)C(=O)O[C@H](C(C)C)C(=O)N1C`, the Activity with Haemonchus contortus [4] was 75%. In series [2], this compound had a logP of 6.3.

Turning to `CC[C@@H](C)[C@H]1C(=O)O[C@H](C)C(=O)N(C)[C@@H](Cc2ccccc2)C(=O)O[C@H](C)C(=O)N(C)[C@@H]([C@H](C)CC)C(=O)O[C@H](C)C(=O)N1C`, in the series on Haemonchus contortus [1], the Activity is given as 50%. Besides, in series [2], the log partition coefficient (logP) turned out to be 4.28.

For the compound `CC(C)C[C@H]1C(=O)O[C@H](Cc2ccccc2)C(=O)N(C)[C@@H](CC(C)C)C(=O)O[C@H](C)C(=O)N(C)[C@@H](CC(C)C)C(=O)O[C@H](C)C(=O)N1C`, the logP in series [2] came to 4.63. In addition, in the series with Haemonchus contortus [3], the Activity entry is “<=50%”.

The values above are taken from ChEMBL document CHEMBL1139962, “Synthesis and anthelmintic activity of cyclohexadepsipeptides with cyclohexylmethyl side chains” (Bioorg Med Chem Lett, 2007).
